The subject of one experiment is SK-MEL-28. Description: Antiproliferative activity against human SK-MEL-28 cells after 48 hrs by SRB assay. In kind it is functional, cell-based. The following applies: SK-MEL-28, 48 h. A digest of the protocol:
(§1)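 NCI melanoma panel grown in RPMI 1640 with 5% FBS and 2 mM glutamine. Seeded at 5000–40,000 cells/well, then 24 h before dosing, with time-zero plates fixed. Five concentrations (10-fold or 1/2-log dilutions from DMSO stock) for 48 h. Cells TCA-fixed, stained with 0.4% SRB, read at 515 nm. IC50 is 50% reduction in net protein increase, from (Ti−Tz)/(C−Tz).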

In a further experiment the test system is MDA-MB-435. As to the kind of experiment: Antiproliferative activity against human MDA-MB-435 cells after 48 hrs by SRB assay. In kind it is functional, cell-based. The following applies: MDA-MB-435, 48 h. A digest of the protocol: as §1
On the technique in general: Sulforhodamine B stains cellular protein and so reports cell mass.

Another experiment deals with UACC-62. As to the kind of experiment: Antiproliferative activity against human UACC62 cells after 48 hrs by SRB assay. It counts as functional, cell-based. The following applies: UACC-62, 48 h. A digest of the protocol:
as §1

A further experiment deals with SK-MEL-5. As to the kind of experiment: Antiproliferative activity against human SK-MEL-5 cells after 48 hrs by SRB assay. The following applies: SK-MEL-5, 48 h. It counts as functional, cell-based. An outline of the steps: as §1
Experiment [1] is described as follows: Antiproliferative activity against human A375P cells after 48 hrs by MTT assay. In kind it is functional, cell-based. A digest of the protocol: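 A375P cells grown in DMEM with 10% FBS and 1% penicillin/streptomycin at 37 °C, 5% CO2. Cells detached with 0.05% trypsin-0.02% EDTA, seeded at 5×10^3 cells/well, and left 24 h. Then exposed for 48 h to 12-point 3-fold serial dilutions. Viability read by MTT reduction, absorbance at 590 nm. IC50 derived from the concentration-response curve.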
(In general: Tetrazolium assays rely on reduction of a dye to a coloured formazan, in cell work by metabolically active cells.)

Another experiment concerns M14. As to the kind of experiment: Antiproliferative activity against human M14 cells after 48 hrs by SRB assay. In kind it is functional, cell-based. The following applies: M14, 48 h. A digest of the protocol:
as §1

The next experiment relates to SK-MEL-2. As to the kind of experiment: Antiproliferative activity against human SK-MEL-2 cells after 48 hrs by SRB assay. It counts as functional, cell-based. The following applies: SK-MEL-2, 48 h. A digest of the protocol:
as §1

The subject of the next experiment is LOX IMVI. As to the kind of experiment: Antiproliferative activity against human LOXIMVI cells after 48 hrs by SRB assay. It counts as functional, cell-based. A digest of the protocol:
as §1

For a further experiment, the system named is UACC-257. Description: Antiproliferative activity against human UACC257 cells after 48 hrs by SRB assay. The following applies: UACC-257, 48 h. It counts as functional, cell-based. An outline of the steps: as §1
Experiment [2] deals with Mitogen-activated protein kinase; ERK1/ERK2 (Homo sapiens) (UniProt P27361+P28482). As to the kind of experiment: Inhibition of ERK1/2 phosphorylation in human A375P cells after 24 hrs by immunoblotting. In kind it is cell-based. An outline of the steps:
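A375P melanoma cells treated with 1, 3 and 10 μM compound for 24 h. Lysed in RIPA buffer, sonicated, centrifuged, and protein quantified by DC assay. Lysates run on SDS-PAGE and immunoblotted for phospho-ERK1/2, with β-actin as loading reference.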
On the technique in general: A western blot detects proteins with antibodies after separation by electrophoresis.

The structures appear in SMILES notation. A value given as a limit tells only on which side of the number the result lay.

Mitogen-activated protein kinase; ERK1/ERK2 (Homo sapiens), sequence (P27361 whole entry, looked up): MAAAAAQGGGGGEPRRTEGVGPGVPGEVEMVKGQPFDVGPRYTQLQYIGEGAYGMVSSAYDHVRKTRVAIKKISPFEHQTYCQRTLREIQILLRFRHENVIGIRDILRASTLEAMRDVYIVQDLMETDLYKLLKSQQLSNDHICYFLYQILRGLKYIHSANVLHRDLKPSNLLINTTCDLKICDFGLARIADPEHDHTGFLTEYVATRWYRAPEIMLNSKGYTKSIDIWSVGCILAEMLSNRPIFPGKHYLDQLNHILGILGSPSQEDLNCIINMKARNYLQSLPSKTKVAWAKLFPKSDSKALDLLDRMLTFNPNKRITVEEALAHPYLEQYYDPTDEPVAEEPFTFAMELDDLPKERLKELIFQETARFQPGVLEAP
Mitogen-activated protein kinase; ERK1/ERK2 (Homo sapiens), sequence (P28482 whole entry, looked up): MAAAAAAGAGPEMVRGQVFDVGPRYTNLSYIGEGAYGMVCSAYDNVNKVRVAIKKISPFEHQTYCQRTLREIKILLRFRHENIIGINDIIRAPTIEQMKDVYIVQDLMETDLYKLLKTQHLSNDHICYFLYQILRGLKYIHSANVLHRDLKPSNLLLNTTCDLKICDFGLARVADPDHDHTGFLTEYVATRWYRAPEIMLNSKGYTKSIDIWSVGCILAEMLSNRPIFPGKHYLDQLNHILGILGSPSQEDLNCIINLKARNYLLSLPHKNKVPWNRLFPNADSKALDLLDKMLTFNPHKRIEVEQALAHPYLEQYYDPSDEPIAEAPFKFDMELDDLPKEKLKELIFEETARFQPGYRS

Turning to `O=C(Nc1ccc(-n2cc(-c3ccncc3)c(-c3ccc(Cl)c(O)c3)n2)cc1)c1cc(C(F)(F)F)cc(C(F)(F)F)c1`, the IC50 in the experiment on SK-MEL-28 is 4.88 µM; in the experiment on MDA-MB-435 it was 4.11 µM; in the experiment on UACC-62 it was 14.4 µM; in the experiment with SK-MEL-5, 1.55 µM; in [1], greater than 20 µM; in the experiment on M14 it was 6.34 µM. In addition, the IC50 in the experiment on SK-MEL-2 came out at 6.6 µM; with LOX IMVI, 2.54 µM; with UACC-257, 8.94 µM.

Consider `COc1cc(-c2nn(-c3ccc(NC(=O)c4ccc(Cl)c(Cl)c4)cc3)cc2-c2ccncc2)ccc1Cl`, for which the IC50 in the experiment on SK-MEL-28 amounted to 40.3 µM; in the experiment on MDA-MB-435 it was 7.13 µM; in the experiment on UACC-62, 6.34 µM; with SK-MEL-5, 1.65 µM; in experiment [1] it was 13 µM; with M14, 22.4 µM. Further, the concentration for half-maximal inhibition (IC50) in the experiment on SK-MEL-2 was 5.74 µM; with LOX IMVI, 2.76 µM; in the experiment with UACC-257, greater than 100 µM.

Consider `O=C(Nc1ccc(-n2cc(-c3ccncc3)c(-c3ccc(Cl)c(O)c3)n2)cc1)Nc1ccc(Cl)c(C(F)(F)F)c1`, for which the IC50 came to 1.63 µM in the experiment on SK-MEL-28; 1.32 µM in the experiment on MDA-MB-435; 1.7 µM in the experiment on UACC-62; 1.53 µM in the experiment on SK-MEL-5; 14.9 µM in experiment [1]; 1.43 µM in the experiment with M14. Further, the IC50 in the experiment on SK-MEL-2 worked out at 1.7 µM; in the experiment with LOX IMVI it was 1.44 µM; in the experiment on UACC-257 it was 1.51 µM.

For `O=C(Nc1ccc(-n2cc(-c3ccncc3)c(-c3ccc(Cl)c(O)c3)n2)cc1)c1cc(Cl)cc(Cl)c1`, the concentration for half-maximal inhibition (IC50) came to 2.75 µM with SK-MEL-28; 3.78 µM with MDA-MB-435; 2.73 µM in the experiment on UACC-62; 1.4 µM with SK-MEL-5; 6.8 µM in [1]; 1.51 µM in the experiment with M14. The values for the IC50 in the experiment with SK-MEL-2, in the experiment with LOX IMVI and in the experiment with UACC-257 were 6.91 µM, 1.19 µM and 5.7 µM, respectively.

Take `COc1cc(-c2nn(-c3ccc(NC(=O)c4cc(Cl)cc(Cl)c4)cc3)cc2-c2ccncc2)ccc1Cl`: the IC50 in the experiment on SK-MEL-28 is greater than 100 µM; in the experiment with MDA-MB-435, greater than 100 µM; in the experiment with UACC-62, 4.58 µM; in the experiment on SK-MEL-5, 12 µM; in experiment [1] it was greater than 20 µM; in the experiment with M14, 7.39 µM. Moreover, the IC50 with SK-MEL-2 was greater than 100 µM; with LOX IMVI, 3.09 µM; in the experiment on UACC-257, greater than 100 µM.

Take `COc1cc(-c2nn(-c3ccc(NC(=O)Nc4ccc(Cl)c(Cl)c4)cc3)cc2-c2ccncc2)ccc1Cl`: the IC50 with SK-MEL-28 is 3.94 µM; in the experiment with MDA-MB-435, 2.87 µM; with UACC-62 it was 3.35 µM; in the experiment on SK-MEL-5, 2.84 µM; in experiment [1], greater than 20 µM; with M14, 2.56 µM. Besides, the IC50 in the experiment with SK-MEL-2 came to 3.44 µM; in the experiment with LOX IMVI, 1.98 µM; in the experiment with UACC-257, 3.17 µM.

For `O=C(Nc1ccc(-n2cc(-c3ccncc3)c(-c3ccc(Cl)c(O)c3)n2)cc1)Nc1cccc(Cl)c1Cl`, the IC50 in experiment [1] was 16.8 µM.

Take `COc1cc(-c2nn(-c3ccc(NC(=O)c4cc(C(F)(F)F)cc(C(F)(F)F)c4)cc3)cc2-c2ccncc2)ccc1Cl`: the IC50 in [1] was greater than 20 µM.

Turning to `CNC(=O)c1cc(Oc2ccc(NC(=O)Nc3ccc(Cl)c(C(F)(F)F)c3)cc2)ccn1` [SORAFENIB], 11.5 µM corresponded to half-maximal inhibition in experiment [1] (IC50).

Take `COc1cc(-c2nn(-c3ccc(NC(=O)Nc4ccc(Cl)c(C(F)(F)F)c4)cc3)cc2-c2ccncc2)ccc1Cl`: the IC50 came out at 1.88 µM with SK-MEL-28; 1.6 µM with MDA-MB-435; 1.77 µM in the experiment on UACC-62; 1.57 µM with SK-MEL-5; 14 µM in experiment [1]; 1.74 µM in the experiment with M14. The IC50 in the experiment with SK-MEL-2 turned out to be 1.63 µM; in the experiment on LOX IMVI, 1.43 µM; in the experiment on UACC-257 it was 1.64 µM.

`O=C(Nc1ccc(-n2cc(-c3ccncc3)c(-c3ccc(Cl)c(O)c3)n2)cc1)c1ccc(Cl)c(Cl)c1`: the IC50 with SK-MEL-28 is 2.94 µM; with MDA-MB-435 it was 2.73 µM; in the experiment on UACC-62 it was 3.22 µM; in the experiment on SK-MEL-5, 1.15 µM; in [1], 6.7 µM; in the experiment with M14, 2.35 µM. Further, the results for the IC50 in the experiment on SK-MEL-2, in the experiment with LOX IMVI and in the experiment on UACC-257 were 4.05 µM, 1.45 µM and 4.74 µM, respectively. In experiment [2], the inhibition entry was “Dose-dependent effect”.

As for `O=C(Nc1ccc(-n2cc(-c3ccncc3)c(-c3ccc(Cl)c(O)c3)n2)cc1)Nc1ccc(Cl)c(Cl)c1`, it took 13.5 µM to reach half-maximal inhibition in experiment [1] (IC50).

Take `O=C(Nc1ccc(-n2cc(-c3ccncc3)c(-c3ccc(Cl)c(O)c3)n2)cc1)c1ccc(Cl)c(C(F)(F)F)c1`: the IC50 with SK-MEL-28 stood at 1.08 µM; in the experiment on MDA-MB-435, 1.2 µM; in the experiment on UACC-62, 2.03 µM; in the experiment on SK-MEL-5, 1.07 µM; in experiment [1], 6.8 µM; in the experiment with M14, 0.84 µM. Further, the IC50 in the experiment with SK-MEL-2 came to 1.58 µM; with LOX IMVI, 0.36 µM; with UACC-257, 2.55 µM.

As to `O=C(Nc1ccc(-n2cc(-c3ccncc3)c(-c3ccc(Cl)c(O)c3)n2)cc1)Nc1cc(C(F)(F)F)cc(C(F)(F)F)c1`, the IC50 was 2.01 µM in the experiment with SK-MEL-28; 1.77 µM with MDA-MB-435; 2.23 µM in the experiment with UACC-62; 1.67 µM in the experiment on SK-MEL-5; greater than 20 µM in experiment [1]; 1.76 µM in the experiment on M14. Besides, the half-inhibitory concentration (IC50) was determined as 1.8 µM with SK-MEL-2, 1.63 µM in the experiment with LOX IMVI and 2.01 µM with UACC-257.

`COc1cc(-c2nn(-c3ccc(NC(=O)Nc4cc(C(F)(F)F)cc(C(F)(F)F)c4)cc3)cc2-c2ccncc2)ccc1Cl`: the 50% inhibitory concentration (IC50) in the experiment on SK-MEL-28 amounted to 1.93 µM; in the experiment on MDA-MB-435, 1.88 µM; with UACC-62, 1.55 µM; in the experiment on SK-MEL-5, 1.53 µM; in experiment [1] it was 11.8 µM; in the experiment with M14 it was 1.99 µM. The IC50 was determined as 1.7 µM with SK-MEL-2, 1.63 µM in the experiment with LOX IMVI and 2.3 µM with UACC-257.

On to `COc1cc(-c2nn(-c3ccc(NC(=O)Nc4cccc(Cl)c4Cl)cc3)cc2-c2ccncc2)ccc1Cl`, for which the IC50 in experiment [1] was greater than 20 µM.

On to `COc1cc(-c2nn(-c3ccc(NC(=O)c4ccc(Cl)c(C(F)(F)F)c4)cc3)cc2-c2ccncc2)ccc1Cl`, for which the 50% inhibitory concentration (IC50) amounted to 2.8 µM with SK-MEL-28; 2.52 µM with MDA-MB-435; 2.18 µM with UACC-62; 1.59 µM with SK-MEL-5; 9.8 µM in experiment [1]; 1.92 µM with M14. The results for the IC50 in the experiment with SK-MEL-2, with LOX IMVI and in the experiment on UACC-257 were 3.15 µM, 1.56 µM and 5.83 µM, respectively.

As a reminder, the IC50 is the concentration that gives 50% inhibition. Higher therefore signals lower potency.

These data come from ChEMBL document CHEMBL1909578, “New diarylureas and diarylamides containing 1,3,4-triarylpyrazole scaffold: Synthesis, antiproliferative evaluation against melanoma cell lines, ERK kinase inhibition, and molecular docking studies” (Eur J Med Chem, 2011).
